Tests used:
[1] = Resistance index (IC50 of MCF7 resistant cell line/IC50 of MCF7 sensitive cell line); assay type: functional, Homo sapiens
[2] = system: MCF7-DOX; experiment: Cytotoxic potency in doxorubicin resistant MCF7 cell line after 72 hr exposure by SRB test; assay type: functional, cell-based; details: Homo sapiens
Procedure, shortened: (§1)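 Monolayers grown in RPMI-1640 with 5% FCS, 5% NuSerum IV, 20 mM Hepes, 2 mM L-glutamine, 37 °C, 5% CO2. 800–1500 cells/well attached 15–18 h, then given 10 concentrations over a 5-log range (DMSO stock diluted in RPMI/10 mM Hepes) for 72 h. Cells TCA-fixed, sulforhodamine B stained, OD 570 nm. IC50 from Sigmoid-Emax nonlinear regression; means of ≥3 independent experiments ± SE.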

[3] = system: MCF7; experiment: Cytotoxic potency in MCF7 human mammary carcinoma cell line after 72 hr exposure by SRB test; assay type: functional, cell-based; details: MCF7, 72 h; procedure, shortened: as §1

In the case of `CC(=O)O[C@@]1([C@@H]2/C(C)=C(/O)C(=O)C3=C(C)[C@@H](OC(=O)[C@H](O)[C@H](CC(C)C)NC(=O)OC(C)(C)C)C[C@@](O)([C@H]2OC(=O)c2ccccc2)C3(C)C)CO[C@@H]1CCO`, the “Ratio IC50” value [1] is reported as 93, the IC50 [2] is reported as 1040 nM and the IC50 [3] is reported as 11.2 nM.
For `COc1cccc(C(=O)O[C@H]2[C@@H]3[C@]4(OC(C)=O)CO[C@@H]4C[C@H](O)[C@@]3(C)C(=O)[C@H](OC(C)=O)C3=C(C)[C@@H](OC(=O)[C@H](O)[C@H](CC(C)C)NC(=O)OC(C)(C)C)[C@@H]4OC(=O)O[C@]42C3(C)C)c1`, the “Ratio IC50” value [1] was 17, the IC50 [2] was 4 nM and the IC50 [3] was 0.24 nM.
For `COc1cccc(C(=O)O[C@H]2[C@H]([C@]3(OC(C)=O)CO[C@@H]3CCO)/C(C)=C(/O)C(=O)C3=C(C)[C@@H](OC(=O)[C@H](O)[C@H](CC(C)C)NC(=O)OC(C)(C)C)[C@@H]4OC(=O)O[C@]42C3(C)C)c1`, the “Ratio IC50” value [1] was 240, the IC50 [2] was 120 nM and the IC50 [3] was 0.5 nM.
In the case of `CC(=O)O[C@H]1C(=O)[C@@]2(C)[C@H]([C@H](OC(=O)c3ccccc3)[C@]3(O)C[C@H](OC(=O)[C@H](O)[C@@H](NC(=O)c4ccccc4)c4ccccc4)C(C)=C1C3(C)C)[C@]1(OC(C)=O)CO[C@@H]1C[C@@H]2O` [PACLITAXEL], the “Ratio IC50” value [1] is reported as 975, the IC50 [2] is reported as 585 nM and the IC50 [3] is reported as 0.6 nM.
With `CC(=O)O[C@H]1C(=O)[C@@]2(C)[C@H]([C@H](OC(=O)c3ccccc3)[C@]34OC(=O)O[C@H]3[C@H](OC(=O)[C@H](O)[C@H](CC(C)C)NC(=O)OC(C)(C)C)C(C)=C1C4(C)C)[C@]1(OC(C)=O)CO[C@@H]1C[C@@H]2O` [ORTATAXEL] the “Ratio IC50” value [1] was 20, the IC50 [2] was 32 nM and the IC50 [3] was 1.6 nM.

— ChEMBL document CHEMBL1141208, “Synthesis and biological evaluation of methoxylated analogs of the newer generation taxoids IDN5109 and IDN5390” (Bioorg Med Chem Lett, 2005)
